Assay results reported in ChEMBL document CHEMBL1781927, “Highly selective c-Jun N-terminal kinase (JNK) 3 inhibitors with in vitro CNS-like pharmacokinetic properties II. Central core replacement” (Bioorg Med Chem Lett, 2011).
pIC50: −log10 of the molar value. ≈ marks a conversion by molar mass, not a printed value.

Key:
[1] = target: T1, Mitogen-activated protein kinase 10 (Homo sapiens, UniProt P53779); assay: Inhibition of JNK3 by TR-FRET assay
Summary of the method: (§1)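 IC50s were determined at a single fixed ATP concentration, and each value is the mean of at least three independent experiments.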

[2] = target: Mitogen-activated protein kinase 9 (Homo sapiens, UniProt P45984); assay: Inhibition of JNK2 by TR-FRET assay; summary of the method: as §1
Chain of Mitogen-activated protein kinase 9 (P45984 whole entry): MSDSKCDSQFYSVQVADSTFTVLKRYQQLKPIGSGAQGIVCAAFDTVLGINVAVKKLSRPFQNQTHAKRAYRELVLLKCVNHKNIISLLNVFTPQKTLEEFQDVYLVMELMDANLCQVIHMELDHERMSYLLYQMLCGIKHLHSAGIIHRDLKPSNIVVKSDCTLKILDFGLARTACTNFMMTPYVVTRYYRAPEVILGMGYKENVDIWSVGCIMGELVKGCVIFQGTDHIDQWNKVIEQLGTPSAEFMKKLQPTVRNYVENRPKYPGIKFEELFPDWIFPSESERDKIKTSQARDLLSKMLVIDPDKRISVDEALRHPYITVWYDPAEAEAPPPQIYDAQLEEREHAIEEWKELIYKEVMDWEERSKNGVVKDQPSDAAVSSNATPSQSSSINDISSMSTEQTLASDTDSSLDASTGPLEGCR

[3] = target: Mitogen-activated protein kinase 8 (Homo sapiens, UniProt P45983); assay: Inhibition of JNK1 by TR-FRET assay; summary of the method: as §1
Chain of Mitogen-activated protein kinase 8 (P45983 whole entry): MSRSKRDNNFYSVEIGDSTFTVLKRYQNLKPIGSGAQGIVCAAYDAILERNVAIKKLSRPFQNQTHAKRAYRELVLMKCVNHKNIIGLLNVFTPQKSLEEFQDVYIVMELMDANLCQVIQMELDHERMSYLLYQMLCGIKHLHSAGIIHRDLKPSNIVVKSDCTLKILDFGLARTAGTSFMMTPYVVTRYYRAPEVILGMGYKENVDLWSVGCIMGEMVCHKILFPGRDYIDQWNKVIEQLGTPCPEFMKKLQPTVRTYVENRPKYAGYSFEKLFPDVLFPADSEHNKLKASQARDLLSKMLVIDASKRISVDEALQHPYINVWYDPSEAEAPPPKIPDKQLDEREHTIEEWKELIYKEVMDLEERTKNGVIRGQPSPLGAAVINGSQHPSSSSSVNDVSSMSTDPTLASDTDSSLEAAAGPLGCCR

[4] = Solubility of the compound; format: physicochemical
[5] = Oxidative metabolic stability in mouse liver microsomes assessed as compound remaining after 30 mins; format: ADME, Microsome; conditions: read-out: Stability
Summary of the method: (§2)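 Liver microsomes, mouse or human, were incubated with the compound for 30 min under oxidative conditions. The read-out is the percent of parent compound remaining.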

[6] = Oxidative metabolic stability in human liver microsomes assessed as compound remaining after 30 mins; format: ADME, Microsome; conditions: read-out: Stability; summary of the method: as §2
[7] = Metabolic stability in mouse liver microsomes assessed as compound remaining after 60 mins in presence of UDPGA; format: ADME, Microsome; conditions: read-out: Stability
[8] = Metabolic stability in human liver microsomes assessed as compound remaining after 60 mins in presence of UDPGA; format: ADME, Microsome; conditions: read-out: Stability
[9] = Efflux ratio, permeability from apical to basolateral side to basolateral to apical side in MDR1 expressing MDCK2 cells at 5 uM after 120 mins; format: ADME, cell-based, Canis lupus familiaris; conditions: dog, mdck-ii, 2 h
[10] = target: Serine/threonine-protein kinase PLK1 (Homo sapiens) (UniProt P53350); assay: Inhibition of PLK1 at 10 uM
[11] = target: Serine/threonine-protein kinase PLK2 (Homo sapiens) (UniProt Q9NYY3); assay: Inhibition of PLK2 at 10 uM
[12] = target: Serine/threonine-protein kinase PLK3 (Homo sapiens) (UniProt Q9H4B4); assay: Inhibition of PLK3 at 10 uM
[13] = target: cAMP-dependent protein kinase catalytic subunit alpha (Homo sapiens) (UniProt P17612); assay: Inhibition of PKACA at 10 uM
[14] = target: Calcium/calmodulin-dependent protein kinase type II subunit alpha (Homo sapiens) (UniProt Q9UQM7); assay: Inhibition of CAMK2A at 10 uM
[15] = target: Macrophage colony-stimulating factor 1 receptor (Homo sapiens) (UniProt P07333); assay: Inhibition of CSF1R at 10 uM
[16] = target: RAF proto-oncogene serine/threonine-protein kinase (Homo sapiens) (UniProt P04049); assay: Inhibition of RAF1 at 10 uM
[17] = target: T1, Mitogen-activated protein kinase 10; assay: Inhibition of MAPK10 at 10 uM
[18] = target: PI3-kinase p110-alpha/p85-alpha (Homo sapiens) (UniProt P27986+P42336); assay: Inhibition of PIK3CA/PIK3R1 at 10 uM; format: protein-complex assay
[19] = target: Receptor-type tyrosine-protein kinase FLT3 (Homo sapiens) (UniProt P36888); assay: Inhibition of FLT3 at 10 uM
[20] = target: Dual specificity protein kinase TTK (Homo sapiens) (UniProt P33981); assay: Inhibition of TTK at 10 uM
Chain of Dual specificity protein kinase TTK (Homo sapiens) (P33981 whole entry): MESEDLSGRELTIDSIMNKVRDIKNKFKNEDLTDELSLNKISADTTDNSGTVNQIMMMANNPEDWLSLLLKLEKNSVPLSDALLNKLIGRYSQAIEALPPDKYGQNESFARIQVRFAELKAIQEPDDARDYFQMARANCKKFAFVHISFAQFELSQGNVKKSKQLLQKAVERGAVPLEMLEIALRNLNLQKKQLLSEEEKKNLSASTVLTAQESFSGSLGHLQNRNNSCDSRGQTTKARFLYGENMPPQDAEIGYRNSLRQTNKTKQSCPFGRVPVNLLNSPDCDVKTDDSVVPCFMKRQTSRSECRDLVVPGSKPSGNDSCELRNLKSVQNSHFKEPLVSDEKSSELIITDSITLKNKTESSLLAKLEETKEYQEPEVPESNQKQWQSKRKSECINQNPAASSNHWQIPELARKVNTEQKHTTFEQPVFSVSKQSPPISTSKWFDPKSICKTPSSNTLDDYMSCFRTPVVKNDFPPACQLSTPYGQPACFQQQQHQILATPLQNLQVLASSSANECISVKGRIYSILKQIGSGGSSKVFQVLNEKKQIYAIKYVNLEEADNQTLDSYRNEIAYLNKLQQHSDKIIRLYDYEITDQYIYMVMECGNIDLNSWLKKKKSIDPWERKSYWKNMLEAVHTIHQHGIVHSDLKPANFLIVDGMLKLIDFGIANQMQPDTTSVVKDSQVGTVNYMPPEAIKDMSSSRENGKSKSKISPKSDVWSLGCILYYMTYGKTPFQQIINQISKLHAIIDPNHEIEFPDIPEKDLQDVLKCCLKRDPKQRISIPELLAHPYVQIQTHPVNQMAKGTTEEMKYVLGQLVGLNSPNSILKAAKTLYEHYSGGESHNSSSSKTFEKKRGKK

[21] = target: Glycogen synthase kinase-3 beta (Homo sapiens) (UniProt P49841); assay: Inhibition of GSK3B at 10 uM
[22] = target: Tyrosine-protein kinase SYK (Homo sapiens) (UniProt P43405); assay: Inhibition of SYK at 10 uM
[23] = target: Protein kinase C beta type (Homo sapiens) (UniProt P05771); assay: Inhibition of PRKCB1 at 10 uM
[24] = target: Rho-associated protein kinase 2 (Homo sapiens) (UniProt O75116); assay: Inhibition of ROCK2 at 10 uM
[25] = target: Cyclin-dependent kinase 5/CDK5 activator 1 (Homo sapiens) (UniProt Q00535+Q15078); assay: Inhibition of CDK5/p25 at 10 uM; format: protein-complex assay
[26] = target: Dual specificity tyrosine-phosphorylation-regulated kinase 1B (Homo sapiens) (UniProt Q9Y463); assay: Inhibition of DYRK1B at 10 uM
[27] = target: Leucine-rich repeat serine/threonine-protein kinase 2 (Homo sapiens) (UniProt Q5S007); assay: Inhibition of LRRK2 at 10 uM
[28] = target: Receptor tyrosine-protein kinase erbB-4 (Homo sapiens) (UniProt Q15303); assay: Inhibition of ERBB4 at 10 uM
[29] = target: Platelet-derived growth factor receptor alpha (Homo sapiens) (UniProt P16234); assay: Inhibition of PDGFRA at 10 uM
Chain of Platelet-derived growth factor receptor alpha (Homo sapiens) (P16234 whole entry): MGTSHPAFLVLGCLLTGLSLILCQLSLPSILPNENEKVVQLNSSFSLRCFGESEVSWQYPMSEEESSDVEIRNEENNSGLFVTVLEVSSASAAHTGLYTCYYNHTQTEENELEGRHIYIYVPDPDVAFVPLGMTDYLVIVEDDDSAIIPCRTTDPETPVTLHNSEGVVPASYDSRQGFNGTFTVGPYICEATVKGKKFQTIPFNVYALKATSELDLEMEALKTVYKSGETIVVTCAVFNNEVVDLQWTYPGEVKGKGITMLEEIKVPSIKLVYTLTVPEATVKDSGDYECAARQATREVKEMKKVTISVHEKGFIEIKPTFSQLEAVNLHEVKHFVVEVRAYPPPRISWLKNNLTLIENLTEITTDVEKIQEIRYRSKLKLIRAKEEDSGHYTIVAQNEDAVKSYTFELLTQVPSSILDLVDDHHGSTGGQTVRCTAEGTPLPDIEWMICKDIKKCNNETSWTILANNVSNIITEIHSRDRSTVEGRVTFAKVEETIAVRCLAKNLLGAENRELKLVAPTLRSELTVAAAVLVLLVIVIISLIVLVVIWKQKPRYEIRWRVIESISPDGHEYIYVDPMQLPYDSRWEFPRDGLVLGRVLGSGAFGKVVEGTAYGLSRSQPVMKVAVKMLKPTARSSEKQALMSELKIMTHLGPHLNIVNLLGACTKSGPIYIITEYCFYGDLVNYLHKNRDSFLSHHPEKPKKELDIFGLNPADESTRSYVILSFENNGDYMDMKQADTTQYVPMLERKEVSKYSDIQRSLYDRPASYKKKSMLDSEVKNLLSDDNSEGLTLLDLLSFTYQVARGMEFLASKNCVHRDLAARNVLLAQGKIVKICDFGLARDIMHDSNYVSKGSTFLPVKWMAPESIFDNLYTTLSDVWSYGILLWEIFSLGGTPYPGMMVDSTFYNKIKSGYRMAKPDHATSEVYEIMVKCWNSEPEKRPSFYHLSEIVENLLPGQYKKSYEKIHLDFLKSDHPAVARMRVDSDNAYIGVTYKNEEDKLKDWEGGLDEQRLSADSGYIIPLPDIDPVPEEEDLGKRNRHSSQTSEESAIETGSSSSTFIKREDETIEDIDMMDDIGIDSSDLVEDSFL

[30] = target: Serine/threonine-protein kinase PAK 4 (Homo sapiens) (UniProt O96013); assay: Inhibition of PAK4 at 10 uM
[31] = target: Tyrosine-protein kinase ABL1 (Homo sapiens) (UniProt P00519); assay: Inhibition of ABL1 at 10 uM
[32] = target: Dual specificity protein kinase CLK1 (Homo sapiens) (UniProt P49759); assay: Inhibition of CLK1 at 10 uM
Chain of Dual specificity protein kinase CLK1 (Homo sapiens) (P49759 whole entry, looked up): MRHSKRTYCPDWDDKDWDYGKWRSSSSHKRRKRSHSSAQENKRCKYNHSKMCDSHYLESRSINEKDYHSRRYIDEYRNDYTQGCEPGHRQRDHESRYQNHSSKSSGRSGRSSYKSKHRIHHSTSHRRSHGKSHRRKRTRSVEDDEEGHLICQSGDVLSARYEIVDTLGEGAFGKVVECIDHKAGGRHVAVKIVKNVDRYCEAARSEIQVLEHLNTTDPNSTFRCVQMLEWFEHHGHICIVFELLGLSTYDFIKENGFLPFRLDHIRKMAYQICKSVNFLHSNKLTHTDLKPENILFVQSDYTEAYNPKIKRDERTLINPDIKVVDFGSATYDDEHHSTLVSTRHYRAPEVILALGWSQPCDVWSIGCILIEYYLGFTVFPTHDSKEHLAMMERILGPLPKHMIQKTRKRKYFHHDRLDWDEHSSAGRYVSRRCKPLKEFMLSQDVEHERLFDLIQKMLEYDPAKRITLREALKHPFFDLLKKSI

[33] = target: Insulin receptor (Homo sapiens) (UniProt P06213); assay: Inhibition of INSR at 10 uM
[34] = target: Receptor-interacting serine/threonine-protein kinase 2 (Homo sapiens) (UniProt O43353); assay: Inhibition of RIPK2 at 10 uM
[35] = target: Cyclin-dependent kinase 1/cyclin B1 (Homo sapiens) (UniProt P06493+P14635); assay: Inhibition of CDK1/cyclin B at 10 uM; format: protein-complex assay
[36] = target: Mitogen-activated protein kinase 1 (Homo sapiens) (UniProt P28482); assay: Inhibition of MAPK1 at 10 uM
[37] = target: Protein-tyrosine kinase 2-beta (Homo sapiens) (UniProt Q14289); assay: Inhibition of PTK2B at 10 uM
[38] = target: RAC-alpha serine/threonine-protein kinase (Homo sapiens) (UniProt P31749); assay: Inhibition of AKT1 at 10 uM
[39] = target: Serine/threonine-protein kinase MARK2 (Homo sapiens) (UniProt Q7KZI7); assay: Inhibition of MARK2 at 10 uM
[40] = target: Serine/threonine-protein kinase 16 (Homo sapiens) (UniProt O75716); assay: Inhibition of STK16 at 10 uM
[41] = target: Serine/threonine-protein kinase 3 (Homo sapiens) (UniProt Q13188); assay: Inhibition of STK3 at 10 uM
[42] = target: Tyrosine-protein kinase Lck (Homo sapiens) (UniProt P06239); assay: Inhibition of LCK at 10 uM
[43] = target: Serine/threonine-protein kinase Chk1 (Homo sapiens) (UniProt O14757); assay: Inhibition of CHEK1 at 10 uM
[44] = target: Proto-oncogene tyrosine-protein kinase receptor Ret (Homo sapiens) (UniProt P07949); assay: Inhibition of RET at 10 uM
[45] = target: Cyclin-dependent kinase 2/cyclin A (Homo sapiens) (UniProt P24941+P20248+P78396); assay: Inhibition of CDK2/cyclin A at 10 uM; format: protein-complex assay
[46] = target: Tyrosine-protein kinase JAK1 (Homo sapiens) (UniProt P23458); assay: Inhibition of JAK1 at 10 uM
Chain of Tyrosine-protein kinase JAK1 (Homo sapiens) (P23458 whole entry): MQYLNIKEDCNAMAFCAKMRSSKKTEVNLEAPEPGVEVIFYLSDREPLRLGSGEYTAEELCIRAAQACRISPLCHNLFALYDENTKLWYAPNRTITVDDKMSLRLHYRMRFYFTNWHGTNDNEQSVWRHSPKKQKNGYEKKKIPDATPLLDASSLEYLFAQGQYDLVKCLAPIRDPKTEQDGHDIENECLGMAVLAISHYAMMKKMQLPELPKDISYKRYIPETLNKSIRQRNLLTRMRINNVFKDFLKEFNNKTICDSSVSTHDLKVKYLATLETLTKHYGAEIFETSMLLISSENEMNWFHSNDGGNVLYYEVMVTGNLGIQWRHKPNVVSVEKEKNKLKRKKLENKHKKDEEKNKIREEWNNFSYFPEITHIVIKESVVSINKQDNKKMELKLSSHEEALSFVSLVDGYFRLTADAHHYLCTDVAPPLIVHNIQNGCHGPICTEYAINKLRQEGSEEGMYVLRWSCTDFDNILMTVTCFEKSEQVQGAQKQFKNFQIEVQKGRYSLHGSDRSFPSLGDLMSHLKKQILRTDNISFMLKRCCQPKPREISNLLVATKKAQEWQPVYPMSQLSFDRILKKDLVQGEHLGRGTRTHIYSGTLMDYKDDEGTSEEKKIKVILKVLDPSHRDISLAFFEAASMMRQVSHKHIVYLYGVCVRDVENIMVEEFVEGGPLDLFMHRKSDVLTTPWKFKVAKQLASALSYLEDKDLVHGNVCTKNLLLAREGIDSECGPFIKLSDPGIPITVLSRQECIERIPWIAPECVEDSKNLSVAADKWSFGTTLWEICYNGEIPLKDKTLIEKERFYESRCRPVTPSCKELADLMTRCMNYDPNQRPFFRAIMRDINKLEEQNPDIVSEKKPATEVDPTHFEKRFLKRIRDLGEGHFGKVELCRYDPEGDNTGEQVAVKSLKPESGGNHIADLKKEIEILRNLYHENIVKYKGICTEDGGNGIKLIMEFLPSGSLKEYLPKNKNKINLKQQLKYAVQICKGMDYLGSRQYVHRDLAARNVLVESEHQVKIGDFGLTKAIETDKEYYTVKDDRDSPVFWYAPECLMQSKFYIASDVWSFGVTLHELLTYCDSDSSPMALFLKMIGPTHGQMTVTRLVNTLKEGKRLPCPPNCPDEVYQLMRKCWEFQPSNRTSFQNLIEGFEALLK

[47] = Selectivity ratio of IC50 for JNK1 to IC50 for JNK3
[48] = Apparent permeability from apical to basolateral side in MDCK2 cells at 5 uM after 120 mins; format: ADME, cell-based, Canis lupus familiaris, MDCK-II; conditions: dog, MDCK

T1 sequence (P53779 whole entry): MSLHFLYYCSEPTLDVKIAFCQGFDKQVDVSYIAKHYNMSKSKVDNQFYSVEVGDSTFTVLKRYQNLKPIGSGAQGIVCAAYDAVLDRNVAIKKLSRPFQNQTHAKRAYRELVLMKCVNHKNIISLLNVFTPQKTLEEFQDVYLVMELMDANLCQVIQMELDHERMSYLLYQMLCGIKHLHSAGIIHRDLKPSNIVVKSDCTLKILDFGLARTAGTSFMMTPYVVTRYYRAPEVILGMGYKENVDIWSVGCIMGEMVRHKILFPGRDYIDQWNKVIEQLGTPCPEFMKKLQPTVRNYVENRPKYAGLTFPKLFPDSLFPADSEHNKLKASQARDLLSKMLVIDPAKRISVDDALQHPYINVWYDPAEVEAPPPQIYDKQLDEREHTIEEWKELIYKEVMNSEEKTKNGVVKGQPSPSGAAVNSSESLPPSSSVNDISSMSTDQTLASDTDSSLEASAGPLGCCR

SMILES: S=c1[nH]nc(-c2ccnc(NCC3CC3)c2)n1-c1ccc2ccccc2c1
- pIC50 [1]: 6.02
- pIC50 [2]: 5.65
- pIC50 [3]: < 4.30
- solubility [4]: 35 µM (≈ 13.1 µg/mL)

SMILES: S=c1[nH]nc(-c2ccncc2)n1-c1ccc2ncccc2c1
- pIC50 [1]: 4.50
- pIC50 [2]: < 4.30
- pIC50 [3]: < 4.30
- solubility [4]: 15 µM (≈ 4.58 µg/mL)

SMILES: Clc1nnn(-c2ccncc2)c1-c1ccc2ccccc2c1
- pIC50 [1]: 4.90
- pIC50 [2]: 4.42
- pIC50 [3]: < 4.30
- remaining at 0.5 h [5]: 0%
- remaining at 0.5 h [6]: 5%

SMILES: Fc1cnccc1-c1n[nH]c(=S)n1-c1ccc2ccccc2c1
- pIC50 [1]: 4.56
- pIC50 [2]: 4.46
- pIC50 [3]: < 4.30
- solubility [4]: 35 µM (≈ 11.3 µg/mL)

SMILES: S=c1[nH]nc(-c2ccnc(NC3CCCCC3)c2)n1-c1ccc2ccccc2c1
- pIC50 [1]: 7.28
- pIC50 [2]: 7.18
- pIC50 [3]: < 4.30
- solubility [4]: 5 µM (≈ 2.01 µg/mL)

SMILES: N/N=c1\[nH]nc(-c2ccncc2)n1-c1ccc2ccccc2c1
- pIC50 [1]: 4.83
- pIC50 [2]: 4.47
- pIC50 [3]: < 4.30
- solubility [4]: 65 µM (≈ 19.7 µg/mL)

SMILES: Cc1cc(-c2n[nH]c(=S)n2-c2ccc3ccccc3c2)ccn1
- pIC50 [1]: 4.83
- pIC50 [2]: 4.82
- pIC50 [3]: < 4.30
- solubility [4]: 100 µM (≈ 31.8 µg/mL)

SMILES: S=c1[nH]nc(-c2ccncc2)n1-c1ccc2ccccc2c1
- pIC50 [1]: 6.25
- pIC50 [2]: 5.53
- pIC50 [3]: 4.90
- remaining at 0.5 h [5]: 100%
- remaining at 0.5 h [6]: 100%
- solubility [4]: 100 µM (≈ 30.4 µg/mL)
- remaining at 1 h [7]: 1%
- remaining at 1 h [8]: 8%
- Ratio [9]: 1.12
- inhibition [10]: 22%
- inhibition [11]: 73%
- inhibition [12]: 94%
- inhibition [13]: 93%
- inhibition [14]: 49%
- inhibition [15]: 46%
- inhibition [16]: 45%
- inhibition [17]: 44%
- inhibition [18]: 42%
- inhibition [19]: 41%
- inhibition [20]: 39%
- inhibition [21]: 28%
- inhibition [22]: 26%
- inhibition [23]: 25%
- inhibition [24]: 25%
- inhibition [25]: 19%
- inhibition [26]: 16%
- inhibition [27]: 13%
- inhibition [28]: 12%
- inhibition [29]: 11%
- inhibition [30]: 8%
- inhibition [31]: 8%
- inhibition [32]: 5%
- inhibition [33]: 5%
- inhibition [34]: 4%
- inhibition [35]: 3%
- inhibition [36]: 2%
- inhibition [37]: 1%
- inhibition [38]: 1%
- inhibition [39]: 1%
- inhibition [40]: 0%
- inhibition [41]: 0%
- inhibition [42]: 0%
- inhibition [43]: 0%
- inhibition [44]: 0%
- inhibition [45]: 0%
- inhibition [46]: 0%
- Ratio IC50 [47]: > 10

SMILES: c1ccc2cc(-n3ccnc3-c3ccncc3)ccc2c1
- pIC50 [1]: 5.72
- pIC50 [2]: 5.19
- pIC50 [3]: < 4.30
- remaining at 0.5 h [5]: 0%
- remaining at 0.5 h [6]: 18%

SMILES: c1ccc2cc(-c3cnnn3-c3ccncc3)ccc2c1
- pIC50 [1]: 5.32
- pIC50 [2]: 4.73
- pIC50 [3]: < 4.30
- remaining at 0.5 h [5]: 0%
- remaining at 0.5 h [6]: 12%
- remaining at 1 h [7]: 90%
- remaining at 1 h [8]: 78%
- Papp A→B at 2 h, 5 µM [48]: 37.9 ×10⁻⁶ cm/s

SMILES: Cc1nnc(-c2ccncc2)n1-c1ccc2ccccc2c1
- pIC50 [1]: 4.74
- pIC50 [2]: 4.34
- pIC50 [3]: < 4.30
- solubility [4]: 100 µM (≈ 28.6 µg/mL)

SMILES: c1ccc2cc(-c3nn[nH]c3-c3ccncc3)ccc2c1
- Ratio IC50 [47]: 20

SMILES: c1ccc2cc(-c3ccnn3-c3ccncc3)ccc2c1
- pIC50 [1]: 5.61
- pIC50 [2]: 5.03
- pIC50 [3]: 4.38
- remaining at 0.5 h [5]: 0%
- remaining at 0.5 h [6]: 2%

SMILES: c1ccc2cc(-n3nncc3-c3ccncc3)ccc2c1
- pIC50 [1]: 5.57
- pIC50 [2]: 5.04
- pIC50 [3]: < 4.30
